A word on the inhibition in vivo: it is how much of the control response was suppressed.

We go through 1 compound from ChEMBL document CHEMBL3046760, “Preharvest L-arginine treatment induced postharvest disease resistance to Botrysis cinerea in tomato fruits” (2011).

Assay [1] has as its system Solanum lycopersicum. Nature of the assay: Induction of resistance to Botrytis cinerea-induced Solanum lycopersicum (tomato) fruit Solanum lycopersicum cv. No. 4 Zhongshu gray mold disease assessed as increase in NOS activity at 1 mM preharvest treatment measured after 3 days relative to control. It counts as functional, organism-based. The method in brief: (§1)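 Plants received 1 mM L-arginine (5 mL) injected near the root, with a water control. Frozen fruit mesocarp was extracted in HEPES-KOH pH 7.6 buffer. For NO, extract was pretreated with catalase and SOD, oxyhemoglobin was added, and A550 was read at 37 °C against a buffer blank; results are given as μmol/g FW. NOS was measured by the hemoglobin assay on cytosolic/microsomal fractions. Three replicates.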

The subject of assay [2] is Botrytis cinerea. Nature of the assay: Induction of resistance to Botryotinia fuckeliana-induced tomato fruit Solanum lycopersicum cv. No. 4 Zhongshu gray mold disease assessed as disease incidence at 0.5 mM injected near root area measured after 3 days relative to control. The class given is functional. The method in brief:
(§2)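 Plants received 5 mL of L-arginine (0.5, 1 or 5 mM) by injection at a cut near the root area, with distilled water as control; 30 plants per treatment. Green mature fruit were picked 0–12 days after treatment. Fruit were ethanol-sterilised and wounded at three equator sites, each receiving 10 μL of 2 × 10^5 conidia/mL. Fruit were kept at 25 °C, 90–95% RH. Incidence and lesion area (3.14 × (d/2)²) were scored at 4 days; three replicates.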

Assay [3] deals with Botrytis cinerea. Nature of the assay: Induction of resistance to Botryotinia fuckeliana-induced tomato fruit Solanum lycopersicum cv. No. 4 Zhongshu gray mold disease assessed as inhibition of lession area at 1 mM injected near root area measured after 6 days relative to control. The class given is functional. The conditions noted are these: 144 h. The method, boiled down: as §2

The test system of assay [4] is Solanum lycopersicum. Nature of the assay: Induction of resistance to Botrytis cinerea-induced Solanum lycopersicum (tomato) fruit Solanum lycopersicum cv. No. 4 Zhongshu gray mold disease assessed as induction of defensive enzyme phenylalanine ammonialyase activity at 1 mM preharvest treatment measured after 9 days relative to control. The class given is functional, organism-based. The method, boiled down:
(§3)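 Plants received 1 mM L-arginine (5 mL) injected near the root, with a water control. Fruit mesocarp was extracted in phosphate pH 6.8 (PAL, PPO) or acetate pH 5 (CHI, GLU) buffer. Readouts: PAL, L-phenylalanine in borate pH 8.8, 30 °C 1 h, A290. PPO, 0.1 M catechol, ΔA420 over 3 min. CHI, colloidal chitin at 40 °C then snailase, A585. GLU, 0.4% laminarin at 37 °C 1 h, DNS, A500. Three replicates.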

The test system of assay [5] is Botrytis cinerea. Nature of the assay: Induction of resistance to Botryotinia fuckeliana-induced tomato fruit Solanum lycopersicum cv. No. 4 Zhongshu gray mold disease assessed as inhibition of lession area at 1 mM injected near root area measured after 3 days relative to control. The conditions noted are these: 72 h. The class given is functional. The method in brief: as §2

Assay [6] relates to Botrytis cinerea. Nature of the assay: Induction of resistance to Botryotinia fuckeliana-induced tomato fruit Solanum lycopersicum cv. No. 4 Zhongshu gray mold disease assessed as disease incidence at 5 mM injected near root area measured after 12 days relative to control. The class given is functional, organism-based. The method, boiled down:
as §2

Assay [7] concerns Solanum lycopersicum. Nature of the assay: Induction of resistance to Botrytis cinerea-induced Solanum lycopersicum (tomato) fruit Solanum lycopersicum cv. No. 4 Zhongshu gray mold disease assessed as induction of defensive enzyme polyphenoloxidase activity at 1 mM preharvest treatment measured after 3 days relative to control. It counts as functional, organism-based. The method, boiled down:
as §3

The test system of assay [8] is Botrytis cinerea. The experiment in a line: Induction of resistance to Botryotinia fuckeliana-induced tomato fruit Solanum lycopersicum cv. No. 4 Zhongshu gray mold disease assessed as disease incidence at 5 mM injected near root area measured after 6 days relative to control. It counts as functional. The method in brief: as §2
The test system of assay [9] is Botrytis cinerea. Nature of the assay: Induction of resistance to Botryotinia fuckeliana-induced tomato fruit Solanum lycopersicum cv. No. 4 Zhongshu gray mold disease assessed as disease incidence at 1 mM injected near root area measured after 6 days relative to control. It counts as functional. The method, boiled down:
as §2

Assay [10] deals with Solanum lycopersicum. The experiment in a line: Induction of resistance to Botrytis cinerea-induced Solanum lycopersicum (tomato) fruit Solanum lycopersicum cv. No. 4 Zhongshu gray mold disease assessed as induction of defensive enzyme beta-1,3-glucanase activity at 1 mM preharvest treatment measured after 3 days relative to control. It counts as functional. The method in brief:
as §3

The subject of assay [11] is Botrytis cinerea. The experiment in a line: Induction of resistance to Botryotinia fuckeliana-induced tomato fruit Solanum lycopersicum cv. No. 4 Zhongshu gray mold disease assessed as inhibition of lession area at 1 mM injected near root area measured after 12 days relative to control. It counts as functional. The conditions noted are these: 288 h. The method in brief:
as §2

Assay [12] has as its system Solanum lycopersicum. Nature of the assay: Induction of resistance to Botrytis cinerea-induced Solanum lycopersicum (tomato) fruit Solanum lycopersicum cv. No. 4 Zhongshu gray mold disease assessed as induction of defensive enzyme beta-1,3-glucanase activity at 1 mM preharvest treatment measured after 9 days relative to control. It counts as functional. The method in brief:
as §3

The test system of assay [13] is Botrytis cinerea. The experiment in a line: Induction of resistance to Botryotinia fuckeliana-induced tomato fruit Solanum lycopersicum cv. No. 4 Zhongshu gray mold disease assessed as disease incidence at 1 mM injected near root area measured after 3 days relative to control. It counts as functional. The method in brief:
as §2

Assay [14] concerns Botrytis cinerea. Nature of the assay: Induction of resistance to Botryotinia fuckeliana-induced tomato fruit Solanum lycopersicum cv. No. 4 Zhongshu gray mold disease assessed as disease incidence at 0.5 mM injected near root area measured after 6 days relative to control. It counts as functional. The method in brief: as §2
Assay [15] deals with Solanum lycopersicum. The experiment in a line: Induction of resistance to Botrytis cinerea-induced Solanum lycopersicum (tomato) fruit Solanum lycopersicum cv. No. 4 Zhongshu gray mold disease assessed as induction of total phenolics content at 1 mM preharvest treatment measured after 3 days relative to control. It counts as functional. The method, boiled down:
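Plants received 1 mM L-arginine (5 mL) injected near the root, with a water control. A685 was calibrated against […] and expressed as catechin equivalents (mg/100 g FW). Mean of three replicates.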

Assay [16] concerns Botrytis cinerea. The experiment in a line: Induction of resistance to Botryotinia fuckeliana-induced tomato fruit Solanum lycopersicum cv. No. 4 Zhongshu gray mold disease assessed as disease incidence at 1 mM injected near root area measured after 12 days relative to control. It counts as functional, organism-based. The method, boiled down:
as §2

Assay [17] concerns Botrytis cinerea. Nature of the assay: Induction of resistance to Botryotinia fuckeliana-induced tomato fruit Solanum lycopersicum cv. No. 4 Zhongshu gray mold disease assessed as disease incidence at 0.5 mM injected near root area measured after 12 days relative to control. The class given is functional, organism-based. The method in brief: as §2
Assay [18] deals with Solanum lycopersicum. The experiment in a line: Induction of resistance to Botrytis cinerea-induced Solanum lycopersicum (tomato) fruit Solanum lycopersicum cv. No. 4 Zhongshu gray mold disease assessed as induction of defensive enzyme chitinase activity at 1 mM preharvest treatment measured after 3 days relative to control. The class given is functional. The method in brief: as §3

Assay [19] deals with Botrytis cinerea. The experiment in a line: Induction of resistance to Botryotinia fuckeliana-induced tomato fruit Solanum lycopersicum cv. No. 4 Zhongshu gray mold disease assessed as disease incidence at 5 mM injected near root area measured after 3 days relative to control. The class given is functional. The method in brief:
as §2

The subject of assay [20] is Solanum lycopersicum. The experiment in a line: Induction of resistance to Botrytis cinerea-induced Solanum lycopersicum (tomato) fruit Solanum lycopersicum cv. No. 4 Zhongshu gray mold disease assessed as induction of defensive enzyme beta-1,3-glucanase activity at 1 mM preharvest treatment measured after 6 days relative to control. The class given is functional. The method, boiled down: as §3

The subject of assay [21] is Botrytis cinerea. The experiment in a line: Effect on mycelial growth of Botryotinia fuckeliana relative to control. The class given is functional, organism-based. The method in brief: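 Mycelial growth on PDA containing 1 mM L-arginine in the molten agar. A 7 mm B. cinerea disk was placed at the centre of a 90 mm dish and incubated at 25 °C. Colony diameter was read at 2, 3 and 4 days. Inhibition (%) = (control diameter − treated diameter)/(control diameter − 7 mm) × 100. Triplicate plates; the experiment was run twice.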

Assay [22] concerns Solanum lycopersicum. Nature of the assay: Induction of resistance to Botrytis cinerea-induced Solanum lycopersicum (tomato) fruit Solanum lycopersicum cv. No. 4 Zhongshu gray mold disease assessed as increase in NO content at 1 mM preharvest treatment measured after 3 days relative to control. It counts as functional, organism-based. The method, boiled down: as §1
For assay [23], the system named is Botrytis cinerea. The experiment in a line: Induction of resistance to Botryotinia fuckeliana-induced tomato fruit Solanum lycopersicum cv. No. 4 Zhongshu gray mold disease assessed as inhibition of lession area at 1 mM injected near root area measured after 9 days relative to control. The conditions noted are these: 216 h. The class given is functional. The method in brief:
as §2

The structures appear in SMILES notation. Activity calls are given as the source filed them. The calls are words filed in the database; no cut-off is given here.

In the case of `N=C(N)NCCC[C@H](N)C(=O)O` [ARGININE], the result in [1], in assay [4], in [6], in [7], in [16] and in assay [17] was Active. Further, the outcome in assay [22] was Active. Further, the Activity in assay [2] was determined as 29%; in assay [8], 38%; in assay [9], 18%; in [13] it was 16%; in assay [14], 31%; in assay [19], 37%. In addition, the inhibition in vivo at 1000 µM in assay [3] came to 90%; in assay [5] it was 86%; in [11], 85%; in assay [23], 90%. The “fold change (FC)” value in assay [10] worked out at 1.6; in [12] it was 3.1; in assay [15] it was 1.17; in assay [18], 1.9; in assay [20], 1.4. Further, the result in [21] was inactive.
